Measured values as given in ChEMBL document CHEMBL1799918, “Growth inhibitory activities of oxyprenylated and non-prenylated naturally occurring phenylpropanoids in cancer cell lines” (Bioorg Med Chem Lett, 2011).

Assays:
LoVo = assay: Cytotoxicity against human LoVo cells after 72 hrs by MTT assay; type: functional, cell-based
Summary of the method: (§1)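 MTT colorimetric assay on human cancer cell lines; IC50 growth inhibitory concentration determined in vitro for each compound.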

[1] = Cytotoxicity against human U373 cells assessed as growth inhibition at MTT assay-related IC50 by quantitative video microscopy relative to control; type: functional, U-373MG ATCC
[2] = Cytotoxicity against human U373 cells after 72 hrs by MTT assay; type: functional, cell-based, U-373MG ATCC; conditions: U373 MG; summary of the method: as §1
SK-MEL-28 = assay: Cytotoxicity against human SK-MEL-28 cells after 72 hrs by MTT assay; type: functional, cell-based; conditions: SK-MEL-28, 72 h; summary of the method: as §1
PC-3 = assay: Cytotoxicity against human PC3 cells after 72 hrs by MTT assay; type: functional, cell-based; conditions: PC-3, 72 h; summary of the method: as §1
[3] = Induction of human U373 cell death assessed as morphological changes at MTT assay-related IC50 after 72 hrs by quantitative video microscopy; type: functional, U-373MG ATCC
A549 = assay: Cytotoxicity against human A549 cells after 72 hrs by MTT assay; type: functional, cell-based; conditions: A549, 72 h; summary of the method: as §1
[4] = Cytotoxicity against human OE21 cells after 72 hrs by MTT assay; type: functional, cell-based; conditions: OE21, 72 h; summary of the method: as §1
[5] = Cytostatic activity against human U373 cells assessed as growth inhibition at MTT assay-related IC50 by quantitative video microscopy relative to control; type: functional, U-373MG ATCC

Row | Compound | IC50 (LoVo) [µM] | growth inhibition (GI) [1] [%] | IC50 [2] [µM] | IC50 (SK-MEL-28) [µM] | IC50 (PC-3) [µM] | Activity [3] [%] | IC50 (A549) [µM] | IC50 [4] [µM] | growth inhibition (GI) [5] [%]
1 | CC(=O)c1c(O)cc(OC/C=C(\C)CC/C=C(\C)CCC=C(C)C)cc1O | 32 | 70 | 33 | 33 | 38 | 42 | 26 | 18 | –
2 | CC(C)=CCOc1ccc2ccc(=O)oc2c1O | 92 | – | > 100 | > 100 | > 100 | – | > 100 | > 100 | –
3 | COc1cc(C(=O)O)ccc1OCC=C(C)C | > 100 | – | > 100 | > 100 | > 100 | – | > 100 | > 100 | –
4 | CC(=O)c1ccc(OCC=C(C)C)cc1O | > 100 | – | > 100 | > 100 | > 100 | – | > 100 | > 100 | –
5 | CC(C)=CCC/C(C)=C/COc1cc(O)c2c(c1)C(=O)c1cc(C)cc(O)c1C2=O | 14 | 90 | 18 | 40 | 30 | 100 | 32 | > 100 | –
6 | COc1cc(/C=C/C=O)cc(OC)c1OCC=C(C)C | 31 | 90 | 30 | 32 | 28 | 100 | 68 | 29 | –
7 | COc1cc(/C=C/C=O)ccc1OC/C=C(\C)CCC=C(C)C | 12 | 80 | 7 | 28 | 24 | 26 | 5 | 34 | –
8 | COc1cc(/C=C/CO)cc(OC)c1OCC=C(C)C | > 100 | – | > 100 | > 100 | > 100 | – | > 100 | > 100 | –
9 | COc1cc(/C=C/CO)ccc1OC/C=C(\C)CCC=C(C)C | 27 | 80 | 25 | 31 | 21 | 41 | 29 | 23 | –
10 | COc1cc(/C=C/CO)cc(OC)c1O | > 100 | – | > 100 | > 100 | > 100 | – | > 100 | 80 | –
11 | CC(C)=CCC/C(C)=C/COc1ccc(/C=C/C(=O)O)cc1 | > 100 | – | > 100 | > 100 | > 100 | – | > 100 | > 100 | –
12 | COc1cc(/C=C/C(=O)O)ccc1OC/C=C(\C)CCC=C(C)C | > 100 | – | > 100 | > 100 | > 100 | – | > 100 | > 100 | –
13 | COc1cc(/C=C/C=O)cc(OC)c1O | 33 | – | 56 | 66 | 63 | 2 | > 100 | 39 | 50
14 | CC(=O)c1ccc(O)cc1O | 97 | – | > 100 | > 100 | > 100 | – | > 100 | 45 | –
15 | CC(=O)c1c(O)cc(OC/C=C(\C)CCC=C(C)C)cc1O | 35 | 80 | 29 | 40 | 48 | 15 | 34 | 34 | –
16 | CC(C)=CCOc1ccc(C(=O)/C=C/c2ccc(O)cc2)c(O)c1 | 57 | 70 | 87 | > 100 | > 100 | 17 | 66 | 58 | –
17 | CC(=O)c1ccc(OC/C=C(\C)CCC=C(C)C)cc1O | 38 | 80 | 48 | 44 | 27 | 17 | 51 | 37 | –
18 | O=C(/C=C/c1ccccc1)c1ccc(O)cc1O [2',4'-DIHYDROXYCHALCONE] | 81 | – | > 100 | 75 | > 100 | – | > 100 | 49 | –
19 | CC(=O)c1c(O)cc(O)cc1O [2,4,6-TRIHYDROXYACETOPHENONE] | 90 | – | > 100 | > 100 | > 100 | – | 100 | 42 | –
